# Key:
# [1] = test system: Escherichia coli; assay: In vitro antibacterial activity of compound against Escherichia coli SKF 12140; type: functional
# [2] = test system: Streptococcus pneumoniae; assay: In vitro antibacterial activity of compound against Streptococcus pneumoniae UC 41; type: functional
# Outline: (§1)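 Streptococcal MICs were run by twofold microdilution in Todd-Hewitt broth over 128-0.0001 µg/mL. Inoculum was 10^4 cfu/mL, with incubation at 37 °C for 18-24 h.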
# [3] = test system: Staphylococcus aureus; assay: Activity in the murine model (subcutaneous route) of Staphylococcus aureus tour septicemia; type: functional; conditions: sc
# Outline: (§2)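 Male and female CD1 mice (18-22 g) were infected ip with S. aureus Tour. The challenge was set so untreated mice died within 48 h. Groups were five mice, dosed once daily for 3 days starting immediately after infection. ED50 was calculated on day 10 from the percentage surviving at each dose.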
# [4] = test system: Mycobacterium tuberculosis; assay: In vitro antibacterial activity of compound against Mycobacterium tuberculosis H37Rv ATCC 9660; type: functional
# [5] = test system: Staphylococcus epidermidis; assay: In vitro antibacterial activity of compound against Staphylococcus epidermidis ATCC 12228; type: functional
# Outline: (§3)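 Twofold microdilution MIC in Iso-Sensitest broth over 128-0.0001 µg/mL. Inoculum was 10^4 cfu/mL, with incubation at 37 °C for 18-24 h.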
# [6] = test system: Pseudomonas aeruginosa; assay: In vitro antibacterial activity of compound against Pseudomonas aeruginosa ATCC 10145; type: functional; outline: as §3
# [7] = test system: Enterococcus faecalis; assay: In vitro antibacterial activity of compound against Streptococcus faecalis ATCC 7080.; type: functional; outline: as §3
# [8] = test system: Streptococcus pyogenes; assay: In vitro antibacterial activity of compound against Streptococcus pyogenes C 203 SKF 13400; type: functional; outline: as §1
# [9] = test system: Staphylococcus aureus; assay: In vitro antibacterial activity of compound against Staphylococcus aureus Tour L 165; type: functional; outline: as §3
# [10] = test system: Klebsiella pneumoniae; assay: In vitro antibacterial activity of compound against Klebsiella pneumoniae ISM; type: functional
# [11] = test system: Neisseria gonorrhoeae; assay: In vitro antibacterial activity of compound against Neisseria gonorrhoeae ISM 68/126; type: functional
# [12] = test system: Proteus vulgaris; assay: In vitro antibacterial activity of compound against Proteus vulgaris X19H ATCC 881; type: functional
# [13] = test system: Haemophilus influenzae; assay: In vitro antibacterial activity of compound against Haemophilus influenzae ATCC 19418; type: functional
# [14] = test system: Mycobacterium scrofulaceum; assay: In vitro activity of compound against slowly growing Mycobacterium scrofulaceum 1293; type: functional
# Outline: (§4)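 Medium was Middlebrook 7H10 agar with 2% glycerol and 10% OADC. Organisms from Loevenstein-Jensen slants were grown in 7H9 broth with 0.5% Tween and 10% OADC, adjusted to McFarland no. 1, and spotted with a multipoint inoculator. Sealed plates were incubated at 22, 30 or 37 °C for 4-20 days depending on strain.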
# [15] = test system: Mycolicibacterium fortuitum; assay: In vitro activity of compound against rapidly growing Mycobacterium fortuitum 646; type: functional; outline: as §4
# [16] = test system: Mycobacterium scrofulaceum; assay: In vitro activity of compound against slowly growing Mycobacterium scrofulaceum 1292; type: functional; outline: as §4
# [17] = test system: Mycobacterium marinum; assay: In vitro activity of compound against slowly growing Mycobacterium marinum 1388; type: functional; outline: as §4
# [18] = test system: Mycolicibacterium fortuitum; assay: In vitro activity compound against rapidly growing Mycobacterium fortuitum 1302; type: functional; outline: as §4
# [19] = test system: Mycobacterium gordonae; assay: In vitro activity of compound against slowly growing Mycobacterium gordonae 1294; type: functional; outline: as §4
# [20] = test system: Mycobacterium marinum; assay: In vitro activity of compound against slowly growing Mycobacterium marinum 1390; type: functional; outline: as §4
# [21] = test system: Mycolicibacterium fortuitum; assay: In vitro activity of compound against rapidly growing Mycobacterium fortuitum 1287; type: functional; outline: as §4
# [22] = test system: Mycobacterium kansasii; assay: In vitro activity of compound against slowly growing Mycobacterium kansasii 1299; type: functional; outline: as §4
# [23] = test system: Mycolicibacterium phlei; assay: In vitro activity of compound against rapidly growing Mycobacterium phlei 141; type: functional; outline: as §4
# [24] = test system: Mycobacteroides chelonae; assay: In vitro activity of compound against rapidly growing Mycobacterium chelonae 1443
# [25] = test system: Mycobacterium kansasii; assay: In vitro activity compound against slowly growing Mycobacterium kansasii 1298; type: functional; outline: as §4
# [26] = test system: Staphylococcus aureus; assay: Activity in the murine model (OS route) of Staphylococcus aureus tour septicemia; type: functional; outline: as §2
# [27] = test system: Mycobacterium marinum; assay: In vitro activity of compound against slowly growing Mycobacterium marinum 1391; type: functional; outline: as §4
# [28] = test system: Mycobacterium avium; assay: 50% inhibition of the 20 Mycobacterium (MAC) avium complex clinical isolates; type: functional
# Outline: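 Agar-dilution MICs, 2-fold dilutions over 128-0.0001 μg/mL, on Middlebrook 7H10 agar with 2% glycerol and 10% OADC. Organisms from Loevenstein-Jensen slants were grown in 7H9 broth with 0.5% Tween and 10% OADC, adjusted to McFarland no. 1, and spotted with a multipoint inoculator. Plates were sealed and incubated at 22, 30 or 37 °C for 4-20 days depending on strain.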
# [29] = test system: Mycobacterium kansasii; assay: In vitro activity compound against slowly growing Mycobacterium kansasii 1291; type: functional; outline: as §4
# [30] = test system: Mycobacterium xenopi; assay: In vitro activity of compound against slowly growing Mycobacterium xenopi 554; type: functional; outline: as §4
# [31] = test system: Mycolicibacterium flavescens; assay: In vitro activity of compound against rapidly growing Mycobacterium flavescens 1284; type: functional; outline: as §4
# [32] = test system: Streptococcus pyogenes; assay: Minimum inhibitory concentration of compound against Streptococcus pyogenus septicemia in the mouse; type: functional
# [33] = test system: Mycobacterium marinum; assay: In vitro activity of compound against slowly growing Mycobacterium marinum 1392 h; type: functional; outline: as §4
# [34] = test system: Mycobacterium marinum; assay: In vitro activity of compound against slowly growing Mycobacterium marinum 1447; type: functional; outline: as §4
# [35] = test system: Mycolicibacterium flavescens; assay: In vitro activity of compound against rapidly growing Mycobacterium flavescens 1286; type: functional; outline: as §4
# [36] = test system: Mycobacterium marinum; assay: In vitro activity of compound against slowly growing Mycobacterium marinum 1393; type: functional; outline: as §4
# [37] = test system: Mycobacterium scrofulaceum; assay: In vitro activity of compound against slowly growing Mycobacterium scrofulaceum 1297; type: functional; outline: as §4
# [38] = test system: Mycobacterium xenopi; assay: In vitro activity of compound against slowl growingy Mycobacterium xenopi 555; type: functional; outline: as §4
# [39] = test system: Mycolicibacterium fortuitum; assay: In vitro activity of compound against rapidly growing Mycobacterium fortuitum 726; type: functional; outline: as §4
# [40] = test system: Mycobacterium marinum; assay: In vitro activity of compound against slowly growing Mycobacterium marinum 1394; type: functional; outline: as §4
# [41] = test system: Mycobacterium xenopi; assay: In vitro activity of compound against slowly growing Mycobacterium xenopi 556; type: functional; outline: as §4
# [42] = test system: Streptococcus pyogenes; assay: Inhibitory concentration of compound against Streptococcus pyogenus septicemia in the mouse, administarted in subcutaneous route; type: functional; conditions: sc
# Outline: (§5)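 Male and female CD1 mice (18-22 g) were infected ip with S. pyogenes C203, with the challenge set so untreated mice died within 48 h. Groups of five received a single treatment immediately after infection. ED50 was calculated from the percentage surviving at each dose on day 10.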
# [43] = test system: Streptococcus pyogenes; assay: Inhibitory concentration of compound against Streptococcus pyogenus septicemia in the mouse, administarted in OS route; type: functional; outline: as §5
# [44] = test system: Mycobacterium xenopi; assay: In vitro activity compound against slowly growing Mycobacterium xenopi 1446; type: functional; outline: as §4
# [45] = test system: Mycobacterium gordonae; assay: In vitro activity of compound against slowly growing Mycobacterium gordonae 1441; type: functional; outline: as §4
# [46] = test system: Mycolicibacterium fortuitum; assay: In vitro activity of compound against rapidly growing Mycobacterium fortuitum 114; type: functional; outline: as §4
# [47] = test system: Mycolicibacterium fortuitum; assay: In vitro activity of compound against rapidly growing Mycobacterium fortuitum 1285; type: functional; outline: as §4
# [48] = test system: Mycolicibacterium phlei; assay: In vitro activity of compound against rapidly growing Mycobacterium phlei 1289; type: functional; outline: as §4
# [49] = test system: Mycolicibacterium fortuitum; assay: In vitro activity of compound against rapidly growing Mycobacterium fortuitum 645; type: functional; outline: as §4
# [50] = test system: Mycolicibacterium phlei; assay: In vitro activity of compound against rapidly growing Mycobacterium phlei 1283; type: functional; outline: as §4
# [51] = test system: Mycobacterium scrofulaceum; assay: In vitro activity of compound against slowly growing Mycobacterium scrofulaceum 1301; type: functional; outline: as §4
smiles,measurement,setting,value
COC1/C=C/OC2(C)Oc3c(C)c(O)c4c(O)c(c5sc(N6CCN(C)CC6)nc5c4c3C2=O)NC(=O)/C(C)=C\C=C\C(C)C(O)C(C)C(O)C(C)C(O)C1C (centres undefined),MIC,[1],8 µg/mL
same,MIC,[2],0.063 µg/mL
same,ED50,[3],10 mg/kg
same,MIC,[4],1 µg/mL
same,MIC,[5],0.125 µg/mL
same,MIC,[6],16 µg/mL
same,MIC,[7],1 µg/mL
same,MIC,[8],0.063 µg/mL
same,MIC,[9],0.008 µg/mL
same,MIC,[10],16 µg/mL
same,MIC,[11],1 µg/mL
same,MIC,[12],8 µg/mL
same,MIC,[13],0.125 µg/mL
CO[C@H]1/C=C/O[C@@]2(C)Oc3c(C)c(O)c4c(O)c(c(/C=N/N5CCN(C)CC5)c(O)c4c3C2=O)NC(=O)/C(C)=C\C=C\[C@H](C)[C@H](O)[C@@H](C)[C@@H](O)[C@@H](C)[C@H](OC(C)=O)[C@@H]1C [RIFAMPIN],MIC,[14],0.063 µg/mL
same,MIC,[1],8 µg/mL
same,MIC,[2],0.063 µg/mL
same,MIC,[15],128 µg/mL
same,MIC,[16],0.063 µg/mL
same,MIC,[17],1 µg/mL
same,MIC,[18],1 µg/mL
same,MIC,[19],0.5 µg/mL
same,ED50,[3],0.09 mg/kg
same,MIC,[20],2 µg/mL
same,MIC,[4],0.25 µg/mL
same,MIC,[5],0.008 µg/mL
same,MIC,[21],2 µg/mL
same,MIC,[22],8 µg/mL
same,MIC,[6],8 µg/mL
same,MIC,[23],0.032 µg/mL
same,MIC,[24],> 128 µg/mL
same,MIC,[25],0.125 µg/mL
same,ED50,[26],0.28 mg/kg
same,MIC,[7],1 µg/mL
same,MIC,[27],0.5 µg/mL
same,MIC50,[28],16 µg/mL
same,MIC,[29],16 µg/mL
same,MIC,[8],0.063 µg/mL
same,MIC,[30],1 µg/mL
same,MIC,[31],128 µg/mL
same,MIC,[32],0.063 µg/mL
same,MIC,[33],0.5 µg/mL
same,MIC,[9],0.016 µg/mL
same,MIC,[34],1 µg/mL
same,MIC,[35],0.25 µg/mL
same,MIC,[36],0.5 µg/mL
same,MIC,[37],0.125 µg/mL
same,MIC,[38],1 µg/mL
same,MIC,[39],32 µg/mL
same,MIC,[40],0.5 µg/mL
same,MIC,[41],1 µg/mL
same,ED50,[42],0.35 mg/kg
same,ED50,[43],0.47 mg/kg
same,MIC,[44],1 µg/mL
same,MIC,[45],4 µg/mL
same,MIC,[46],128 µg/mL
same,MIC,[10],16 µg/mL
same,MIC,[47],4 µg/mL
same,MIC,[11],0.125 µg/mL
same,MIC,[48],8 µg/mL
same,MIC,[49],4 µg/mL
same,MIC,[12],8 µg/mL
same,MIC,[50],0.25 µg/mL
same,MIC,[13],0.125 µg/mL
same,MIC,[51],8 µg/mL

# Reference: ChEMBL document CHEMBL1124774, “Synthesis and biological activity of some derivatives of rifamycin P” (1990)
